# In the library only some 5% were active in any assay of this set; here they are far more common.
# T cruzi repl = inhibitors of intracellular T. cruzi growth, primary screen, luminescence, NIH3T3 host cells; T. cruzi beta-gal in NIH3T3, 90 h; inhibition, % (test concentration not listed); 1.4% of 300,000 active;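 active = mean inhibition across valid replicates above about 55%, limit read from the data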;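 also: signal also drops with host cell toxicity which is not excluded here; 0% = plate median of DMSO wells and 100% = zero luminescence signal; higher percent means less beta-gal luminescence so fewer parasites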
#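 assay system = mouse NIH/3T3 fibroblasts infected with β-gal-expressing T. cruzi Tulahuen C4 | input = 5,000 NIH/3T3 host cells per well | buffer or medium = DMEM plus 2% FBS | timing = 3 h host attachment, then at least 90 h co-culture | measured by = GalScreen luminescence, 60 min | evaluation = luminescence reflecting intracellular parasite burden, expressed as percent inhibition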
# CHOP UPR activ = activators of apoptotic CHOP UPR arm, primary screen, cell-based, CHO-CHOP luciferase reporter, luminescence, uHTS. UPR activation; percent of tunicamycin response over DMSO baseline. activation, % at 10 µM. 0.34% of 330,000 active;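 active = at 10 µM dose, activation of 40% or more, normalized to positive control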;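 also: 100% = tunicamycin at 10 µg/mL and 0% = DMSO alone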
#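 Material: CHO-CHOP cells, stable luciferase reporter of PERK-eIF2a-CHOP signalling; quantity: 500 reporter cells seeded per well; buffer or medium: F12 medium containing 10% fetal bovine serum; compound: one dose, 10 µM in 0.5% DMSO; incubation: 6 h compound treatment, 37 °C; measured by: Steady-Glo luciferase luminescence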
# Beta apoptosis = inhibitors of cytokine-induced beta cell apoptosis, primary screen, luminescence. INS-1E cytokine-induced death, ATP luminescence, 48 h; percent of positive-control rescue, neutral wells zero. protection from apoptosis, % (test concentration not listed). 0.8% of 300,000 active;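 active = Every replicate reaches about 75%, or at least half do and their mean reaches it too, limit read from the data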;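 also: 0% = cytokine-treated negative control wells and 100% = positive control rescue; higher means more ATP so stronger rescue from cytokine killing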
# Mdm2 MdmX PPI = inhibitors of human Mdm2-MdmX association, primary screen, cell-based, luminescence, split luciferase, SaOS-2, uHTS; Protein Mdm4 (Homo sapiens) + E3 ubiquitin-protein ligase Mdm2 (Homo sapiens), …; SaOS-2 split-luciferase Mdm2/MdmX complementation; inhibition, % at 8 µM; 3% of 330,000 active;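 active = inhibition of at least 50% at 8 µM in the primary screen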
# Target sequence (O15151 whole entry, looked up): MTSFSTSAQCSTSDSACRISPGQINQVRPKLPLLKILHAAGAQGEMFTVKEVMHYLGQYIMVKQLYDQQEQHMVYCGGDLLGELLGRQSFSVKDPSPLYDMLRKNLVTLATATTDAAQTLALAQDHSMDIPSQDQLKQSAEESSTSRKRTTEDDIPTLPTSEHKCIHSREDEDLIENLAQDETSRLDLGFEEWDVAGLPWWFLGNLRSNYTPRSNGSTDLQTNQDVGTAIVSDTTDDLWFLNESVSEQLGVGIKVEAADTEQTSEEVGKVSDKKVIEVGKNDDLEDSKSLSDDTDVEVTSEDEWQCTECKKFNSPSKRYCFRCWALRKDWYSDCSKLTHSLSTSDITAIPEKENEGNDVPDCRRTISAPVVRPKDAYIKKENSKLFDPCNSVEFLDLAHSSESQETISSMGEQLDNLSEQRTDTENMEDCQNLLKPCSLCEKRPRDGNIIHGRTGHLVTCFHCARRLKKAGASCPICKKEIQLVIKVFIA
# Target sequence (Q00987 whole entry, looked up): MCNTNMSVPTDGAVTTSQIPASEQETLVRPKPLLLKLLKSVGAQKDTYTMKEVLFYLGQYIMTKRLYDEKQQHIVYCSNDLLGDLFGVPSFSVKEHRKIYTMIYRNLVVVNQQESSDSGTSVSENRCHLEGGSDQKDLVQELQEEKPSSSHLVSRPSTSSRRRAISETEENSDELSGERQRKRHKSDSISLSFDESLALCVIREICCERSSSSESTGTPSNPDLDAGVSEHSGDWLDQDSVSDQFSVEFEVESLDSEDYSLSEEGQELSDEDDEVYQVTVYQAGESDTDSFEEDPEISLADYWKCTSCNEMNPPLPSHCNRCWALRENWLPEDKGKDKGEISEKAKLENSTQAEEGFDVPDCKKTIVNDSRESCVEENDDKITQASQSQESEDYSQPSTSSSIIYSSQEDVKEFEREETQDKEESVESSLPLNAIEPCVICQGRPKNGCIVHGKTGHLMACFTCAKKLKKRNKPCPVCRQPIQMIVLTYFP
# CSC inhib = cancer stem cell viability inhibitors, primary screen, luminescence. cancer stem cell-like cells viability. inhibition, % at 7.5 µM. 1.1% of 300,000 active. AID 2717, 2010; in the data active = inhibition above about 75%; tested in HMLE shEcad cells
# UPR XBP1 act = activators of adaptive XBP1 UPR arm, primary screen, cell-based, CHO-XBP1 luciferase reporter, luminescence, uHTS; activation, % at 20 µM; IRE1-XBP1 UPR activation; percent of tunicamycin response, DMSO as zero; 0.33% of 330,000 active;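 active = versus positive control, 20 µM dose yields 30% or more activation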;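 also: 100% = tunicamycin at 10 µg/mL and 0% = DMSO only wells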
#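 Material: IRE1-XBP1 luciferase reporter CHO line / Quantity: one thousand reporter cells per well / Buffer or medium: F12 with 10% serum / Compound: 20 µM single concentration, DMSO 1% / Times: 6 h treatment, 37 °C / Detection: Steady-Glo luciferase glow luminescence, 10 min after reagent addition / Benchmarks: tunicamycin high, DMSO low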
# Mdm2 MdmX conf = Mdm2-MdmX complex disruptors, retested hits, confirmation, luminescence, single concentration | shares compounds with Mdm2 MdmX PPI | Mdm2-MdmX binding, luminescent assay | inhibition, % at 8 µM | 55% of 10,000 active | AID 489028, 2010; in the data active = inhibition above about 40%
# Full FLuc ctr = full-length luciferase signal inhibition, confirmation, counter-screen for Mdm2/MdmX interaction inhibitor project, cell-based, single concentration, SaOS-2; shares compounds with Mdm2 MdmX PPI; SaOS-2 full-length luciferase counterscreen, luminescence; inhibition, % at 8 µM; 77% of 6,200 active; AID 504607, 2011;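 active = mean inhibition at 8 µM reaching about 37%, which flags the compound as non-specific, limit read from the data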;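 also: p53-null SaOS-2 cells with luciferase driven by a doxycycline-inducible promoter; compound on cells about two nights before reading with doxycycline added after day one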
# Starred values were filed as active, the others as inactive; . = not tested or not shown.
SMILES,T cruzi repl,CHOP UPR activ,Beta apoptosis,Mdm2 MdmX PPI,CSC inhib,UPR XBP1 act,Mdm2 MdmX conf,Full FLuc ctr
CN(C)CC1CCCCC1C1(O)c2ccccc2CSc2sccc21 (stereo not drawn),7.1,-1.9,5.1,60.7*,11.7,1.1,55.4*,54.1*
COC(=O)C1=C(C)Nc2c(c(=O)n(C)c(=O)n2C)C1c1ccc(Cl)cc1 (stereo not drawn),6.9,4.8,6.3,24.9,-13.3,0.1,.,.
CCCCN(CC)CCCNC(=O)c1cn(CC)c2ccc(S(=O)(=O)N3CCc4ccccc4C3)cc2c1=O,52.4,-0.7,2.4,56.9*,-1.8,-1.5,22.5,.
Cc1ccc(S(=O)(=O)c2c(C)nn(C(C)(C)C)c2OC(=O)c2ccc(Br)o2)cc1,2.4,8.7,-12.1,89.3*,91.3*,3.0,60.5*,29.3
O=[N+]([O-])c1c(Nc2ccc(O)cc2)cc(N2CCOCC2)c2nonc12,-17.3,-0.4,9.3,50.7*,-2.5,2.6,18.1,.
CCN1C(=O)c2cccc3c(S(=O)(=O)Nc4ncccc4C)ccc1c23,8.9,0.6,4.7,51.1*,-5.0,-3.0,17.6,.
Cc1ccc(S(=O)(=O)N(C)C[C@H]2Oc3c(NC(=O)Nc4cccc5ccccc45)cccc3C(=O)N([C@@H](C)CO)C[C@@H]2C)cc1,.,5.2,.,59.6*,.,0.1,37.4,46.6*
Cc1ccc(C2Oc3ccccc3C3=C2C(c2cccs2)n2ncnc2N3)cc1 (stereo not drawn),36.2,3.3,20.6,58.2*,61.3,4.2,69.9*,36.6*
COc1ccc(NC(=O)Nc2cccc3c2O[C@H](CN(C)Cc2ccc(-c4ccccc4)cc2)[C@@H](C)CN([C@H](C)CO)C3=O)cc1,.,-0.7,23.5,90.7*,18.8,3.3,63.0*,31.0
Cc1ccc2cc(C#N)c(SCc3nnc(-c4ccccc4[N+](=O)[O-])o3)nc2c1,0.2,6.2,9.6,87.1*,12.5,2.8,78.7*,72.3*
CC1CCCCC1NC(=O)C1CCN(S(=O)(=O)c2cccc3nonc23)CC1 (stereo not drawn),-16.1,2.6,-1.9,35.5,-3.1,-3.5,.,.
O=[N+]([O-])c1ccc(N2N=C(c3ccccc3)CC2c2ccccc2O)cc1 (stereo not drawn),62.8*,0.0,25.1,90.5*,102.5*,13.2,35.5,103.6*
Cc1ccccc1CS(=O)(=O)c1cnc2ccccc2n1,-11.5,-0.6,-14.4,55.2*,-16.4,-3.4,23.9,.
Cc1ccc(S(=O)(=O)Nc2ccc3c(c2)OCCO3)c(C)c1NS(C)(=O)=O,0.7,-0.3,0.1,32.6,-15.3,-7.9,.,.
O=C(c1noc2c1CCCC2)N1CCCC(N2CCN(c3ccccc3F)CC2)C1 (stereo not drawn),-5.8,-0.3,-2.3,6.7,17.4,-7.5,.,.
C=C[C@@H]1c2cc(C)ccc2N(S(=O)(=O)c2ccc(C)cc2)[C@H](c2ccc(OC(C)=O)cc2)C1(C#N)C#N,.,4.0,16.9,71.6*,113.3*,3.1,64.9*,71.8*
COc1cc(C#Cc2c(C=O)n(C)c3ccccc23)cc(OC)c1,.,5.6,-1.7,65.6*,32.1,0.4,39.0,77.8*
O=[N+]([O-])c1cccnc1Oc1ccc(F)cc1,-5.7,0.3,-4.3,20.3,1.4,-2.4,.,.
COc1ccccc1NC(=O)c1ccc2c(c1)CCN2S(C)(=O)=O,2.6,-0.1,0.7,-6.5,-11.2,-1.0,.,.
CCN(CC)CCOC(=O)c1ccc(NC(=O)CCCN2C(=O)/C(=C/c3cccs3)SC2=S)cc1,6.9,0.3,-5.0,59.3*,23.6,-2.8,17.4,.
CNc1nc(Nc2ccc(Br)cc2)nc(N)c1[N+](=O)[O-],-2.3,6.3,-3.4,66.9*,0.5,5.8,-20.1,.

# Compound activity as filed in PubChem.
